Reference: ChEMBL document CHEMBL4261657, “Discovery of Clinical Candidate 2-(4-(2-((1 H-Benzo[ d]imidazol-2-yl)thio)ethyl)piperazin-1-yl)- N-(6-methyl-2,4-bis(methylthio)pyridin-3-yl)acetamide Hydrochloride [K-604], an Aqueous-Soluble Acyl-CoA:Cholesterol O-Acyltransferase-1 Inhibitor” (J Med Chem, 2018)
Converted amounts (≈) assume the structure as drawn. Blank lines part the entries; values can stand above or below the compound they belong to. The source made the active and inactive calls. The rule behind the calls is not given here.

Columns and labels:
[1] = Inhibition of ACAT in arterial homogenates isolated from 1% cholesterol fed New Zealand White rabbit assessed as reduction in cholesteryl oleate formation incubated for 5 mins in presence of [14C]-oleoyl-CoA and BSA complex by TLC method; format: tissue-based, Oryctolagus cuniculus
[2] = Inhibition of ACAT in New Zealand White rabbit intestinal microsomes assessed as reduction in cholesteryl oleate formation incubated for 3 mins in presence of [14C]-oleoyl-CoA and BSA complex by TLC method; parameters: species or system Oryctolagus cuniculus, Intestine
[3] = AUC (0 to infinity) in Sprague-Dawley rat at 30 mg/kg, po by LC/MS analysis; format: ADME, organism-based; parameters: dose 30 mg/kg, route oral, time infinity; conditions: in vivo
Summary of the method: (§1)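 Nonfasted male Sprague-Dawley rats (8 weeks old, n = 3) were given a single oral dose of 30 mg/kg in 0.05 N HCl solution. Heparin plasma was drawn from the forearm vein at 0.5, 1, 2, 4, 6 and 8 h. Samples were basified with NH4OH, spiked with internal standard, extracted with i-PrOH/n-hexane 5:95 and quantified by positive-ion ESI LC/MS on an RP8 column at 40 °C.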

[4] = test system: Salmonella typhimurium; assay: Genotoxicity in Salmonella typhimurium TA100 by Ames test; format: toxicity, organism-based; conditions: salmonella enterica subsp. enterica serovar typhimurium
[5] = test system: Hamster; assay: Antiatherosclerotic activity in Bio F1B hamster model of diet-induced atherosclerosis assessed as reduction in total plasma cholesterol at 10 mg/kg/day added to chow pellets relative to control; format: functional, Cricetinae; parameters: scale not given: the % may be the effect or the level left
Summary of the method: (§2)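 Male Bio F1B hamsters (8 weeks old) were fed CE-2 chow with 0.3% cholesterol and 10% coconut oil for 10 weeks, with compound mixed into the chow (n=7 per dose; reference group n=6). Plasma TC was measured by enzymatic kit. Aorta was perfusion-fixed with 4% paraformaldehyde under pentobarbital anaesthesia, opened and stained with oil red O, and lipid area was measured by image analysis. Results are % of control ± SD, analysed by Dunnett's test.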

[6] = test system: Hamster; assay: Antiatherosclerotic activity in Bio F1B hamster model of diet-induced atherosclerosis assessed as reduction in lipid accumulation areas in aortic arch at 10 mg/kg/day added to chow pellets by oil red O staining based assay relative to control; format: functional, Cricetinae; parameters: scale not given: the % may be the effect or the level left; summary of the method: as §2
[7] = test system: Hamster; assay: Antiatherosclerotic activity in Bio F1B hamster model of diet-induced atherosclerosis assessed as reduction in CE to FC ratio in intestine at 1 to 30 mg/kg/day added to chow pellets; format: functional, organism-based; conditions: Cricetinae
[8] = test system: Salmonella typhimurium; assay: Genotoxicity in Salmonella typhimurium TA1535 by Ames test; format: toxicity, organism-based; conditions: salmonella enterica subsp. enterica serovar typhimurium
[9] = test system: Hamster; assay: Antiatherosclerotic activity in Bio F1B hamster model of diet-induced atherosclerosis assessed as reduction in total plasma cholesterol at 3 mg/kg/day added to chow pellets relative to control; format: functional, Cricetinae; parameters: scale not given: the % may be the effect or the level left; summary of the method: as §2
[10] = test system: Hamster; assay: Antiatherosclerotic activity in Bio F1B hamster model of diet-induced atherosclerosis assessed as reduction in total plasma cholesterol at 30 mg/kg/day added to chow pellets relative to control; format: functional, Cricetinae; parameters: scale not given: the % may be the effect or the level left; summary of the method: as §2
[11] = organism: Oryctolagus cuniculus; conditions: New Zealand White
[12] = Half life in Sprague-Dawley rat at 30 mg/kg, po by LC/MS analysis; format: ADME, organism-based; conditions: in vivo; summary of the method: as §1
[13] = Chemical stability of the compound in acidic condition at 10 mg after 7 days by HPLC analysis; format: physicochemical; conditions: 168 h
[14] = Tmax in Sprague-Dawley rat at 30 mg/kg, po by LC/MS analysis; format: ADME, organism-based; conditions: in vivo; summary of the method: as §1
[15] = Cmax in Sprague-Dawley rat at 30 mg/kg, po by LC/MS analysis; format: ADME, organism-based; parameters: dose 30 mg/kg, route oral; conditions: in vivo; summary of the method: as §1
[16] = test system: Escherichia coli; assay: Genotoxicity in Escherichia coli […] by Ames test; format: toxicity, organism-based
[17] = test system: Salmonella typhimurium; assay: Genotoxicity in Salmonella typhimurium TA1537 by Ames test; format: toxicity, organism-based; conditions: salmonella enterica subsp. enterica serovar typhimurium
[18] = test system: Hamster; assay: Toxicity in Bio F1B hamster model of diet-induced atherosclerosis assessed as reduction in CE to FC ratio in adrenal gland at 1 to 30 mg/kg/day added to chow pellets; format: organism-based; conditions: cricetinae, in vivo, po
[19] = test system: Hamster; assay: Antiatherosclerotic activity in Bio F1B hamster model of diet-induced atherosclerosis assessed as reduction in CE to FC ratio in liver at 1 to 30 mg/kg/day added to chow pellets; format: functional, organism-based; conditions: Cricetinae
[20] = test system: Salmonella typhimurium; assay: Genotoxicity in Salmonella typhimurium TA98 by Ames test; format: toxicity, organism-based; conditions: salmonella enterica subsp. enterica serovar typhimurium
[21] = test system: Hamster; assay: Antiatherosclerotic activity in Bio F1B hamster model of diet-induced atherosclerosis assessed as reduction in lipid accumulation areas in aortic arch at 3 mg/kg/day added to chow pellets by oil red O staining based assay relative to control; format: functional, Cricetinae; parameters: scale not given: the % may be the effect or the level left; summary of the method: as §2
[22] = Solubility of the compound in 0.1N HCl; format: physicochemical
[23] = Aqueous solubility of the compound at pH 1.2; format: physicochemical; conditions: aqueous solution
[24] = Solubility of the compound in pH 1.0 solution; format: physicochemical
[25] = Fraction unbound in New Zealand White rabbit plasma at 200 ng/mL by HPLC-MS/MS analysis; format: ADME, cell-free, Oryctolagus cuniculus
[26] = Cmax in fasted Beagle dog at 10 mg/kg, po by LC/MS analysis; format: ADME, organism-based, Canis lupus familiaris; parameters: dose 10 mg/kg, route oral; conditions: in vivo
Summary of the method: (§3)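 Male beagle dogs (n = 4), single oral dose of 10 mg/kg, given fasted or nonfasted; the Experimental section states the vehicle was 0.05 N HCl solution, while the table footnote states capsules. Foreleg vein blood was taken at 0.5, 1, 2, 4, 6 and 8 h. Plasma was extracted with i-PrOH/n-hexane (5:95) after NH4OH and internal standard were added, then measured by LC/MS (ESI positive, RP8 column). Values are means ± SD.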

[27] = Cmax in fasted Sprague-Dawley rat at 30 mg/kg, po by LC/MS analysis; format: ADME, organism-based; parameters: dose 30 mg/kg, route oral; conditions: in vivo
[28] = Toxicity in po dosed male monkey after 26 weeks; format: organism-based, Macaca mulatta; conditions: rhesus monkey, in vivo
[29] = Tmax in non-fasted Beagle dog at 10 mg/kg, po by LC/MS analysis; format: ADME, organism-based, Canis lupus familiaris; conditions: in vivo; summary of the method: as §3
[30] = Cmax in non-fasted Beagle dog at 10 mg/kg, po by LC/MS analysis; format: ADME, organism-based, Canis lupus familiaris; parameters: dose 10 mg/kg, route oral; conditions: in vivo; summary of the method: as §3
[31] = AUC in monkey; format: ADME, organism-based, Macaca mulatta; conditions: rhesus monkey, in vivo
[32] = Toxicity in po dosed female Beagle dog after 4 weeks; format: organism-based, Canis lupus familiaris; conditions: in vivo
[33] = Toxicity in po dosed female monkey after 26 weeks; format: organism-based, Macaca mulatta; conditions: rhesus monkey, in vivo
[34] = Tmax in fasted Beagle dog at 10 mg/kg, po by LC/MS analysis; format: ADME, organism-based, Canis lupus familiaris; conditions: in vivo; summary of the method: as §3
[35] = Lipophilicity, log P of the compound at pH 6.8; format: physicochemical; conditions: buffer
[36] = AUC (0 to 8 hrs) in fasted Beagle dog at 10 mg/kg, po by LC/MS analysis; format: ADME, organism-based, Canis lupus familiaris; parameters: time < 8 hr, dose 10 mg/kg, route oral; conditions: in vivo; summary of the method: as §3
[37] = Cmax in monkey; format: ADME, organism-based, Macaca mulatta; conditions: rhesus monkey, in vivo
[38] = AUC (0 to 8 hrs) in non-fasted Beagle dog at 10 mg/kg, po by LC/MS analysis; format: ADME, organism-based, Canis lupus familiaris; parameters: dose 10 mg/kg, time < 8 hr, route oral; conditions: in vivo; summary of the method: as §3
[39] = Toxicity in po dosed male Beagle dog after 4 weeks; format: organism-based, Canis lupus familiaris; conditions: in vivo

- IC50 [1]: 110 nM
- IC50 [2]: 510 nM
Structure (SMILES): CC(C)c1cccc(C(C)C)c1NC(=O)CN1CCN(CCSc2nc3ccccc3[nH]2)CC1

- IC50 [1]: 16 nM
- IC50 [2]: 36 nM
Structure (SMILES): CC(C)c1cccc(C(C)C)c1NC(=O)CN1CCN(CCSc2nc3ccccc3s2)CC1

- AUC(0-inf) [3]: 4120 ng·h/mL
- IC50 [1]: 33 nM
- half-life [12]: 10.1 h
- Stability [13]: Unstable
- Tmax [14]: 2.8 h
- Cmax [15]: 158 ng/mL
- IC50 [2]: 29 nM
Structure (SMILES): CSc1cc(C)nc(SC)c1NC(=O)CN1CCN(CCSc2nc3ccccc3o2)CC1
- Activity [4]: Non-Toxic
- Activity [5]: 28%
- Activity [6]: 32%
- Activity [7]: Active
- Activity [8]: Non-Toxic
- Activity [9]: 73%
- Activity [10]: 24%
- fIC50 [11]: 0.89 nM
- Activity [16]: Non-Toxic
- Activity [17]: Non-Toxic
- Activity [18]: Toxic
- Activity [19]: Active
- Activity [20]: Non-Toxic
- Activity [21]: 37%

- IC50 [1]: 24 nM
- IC50 [2]: 93 nM
Structure (SMILES): CC(C)c1cccc(C(C)C)c1NC(=O)CC[C@H]1CCCC[C@H]1CSc1nc2ccccc2o1 (relative stereo)

- solubility [22]: 6400 µg/mL
Structure (SMILES): CC(C)c1cccc(C(C)C)c1NC(=O)NCC1(Cc2ccc(N(C)C)cc2)CCCC1.Cl

- solubility [23]: 180 µg/mL (≈ 385 µM)
Structure (SMILES): CC(C)c1cccc(C(C)C)c1NC(=O)CCCCCSc1nc2cccc(N(C)C)c2o1

- IC50 [1]: 230 nM
- IC50 [2]: 410 nM
Structure (SMILES): CC(C)c1cc(C(C)C)c(NC(=O)CN2CCN(CCSc3nc4ccccc4[nH]3)CC2)c(C(C)C)c1

- IC50 [2]: 320 nM
Structure (SMILES): CC(C)c1cccc(C(C)C)c1NC(=O)CN1CCN(CCSc2nc3ncccc3o2)CC1

- solubility [24]: 2180 µg/mL (≈ 5000 µM)
Structure (SMILES): CC(C)c1cccc(C(C)C)c1NC(=O)NCC1(Cc2ccc(N(C)C)cc2)CCCC1

- AUC(0-inf) [3]: 594 ng·h/mL
- fraction unbound at 200 ng/mL [25]: 0.027
- Cmax [26]: 5470 ng/mL
- Cmax [27]: 568 ng/mL
- Tmax [29]: 2.3 h
- Cmax [30]: 1420 ng/mL
- AUC [31]: 3000 ng·h/mL
- solubility [23]: 19000 µg/mL
- IC50 [1]: 84 nM
- Tmax [34]: 1 h
- half-life [12]: 2.1 h
- Tmax [14]: 0.7 h
- logD [35]: 3.3
- Cmax [15]: 192 ng/mL
- AUC(0-t) at 8 h [36]: 13900 ng·h/mL
- Cmax [37]: 1000 ng/mL
- IC50 [2]: 450 nM
- AUC(0-t) at 8 h [38]: 3580 ng·h/mL
Structure (SMILES): CSc1cc(C)nc(SC)c1NC(=O)CN1CCN(CCSc2nc3ccccc3[nH]2)CC1.Cl
- NOAEL at 4368 h [28]: 10 mg/kg
- Activity [4]: Non-Toxic
- Activity [6]: 53%
- Activity [7]: Active
- Activity [8]: Non-Toxic
- NOAEL at 672 h [32]: 10 mg/kg
- NOAEL at 4368 h [33]: 10 mg/kg
- fIC50 [11]: 2.3 nM
- Activity [16]: Non-Toxic
- Activity [17]: Non-Toxic
- Activity [18]: Non-Toxic
- Activity [19]: Active
- Activity [20]: Non-Toxic
- NOAEL at 672 h [39]: 10 mg/kg
- Activity [21]: 71%

- IC50 [1]: 12 nM
- IC50 [2]: 37 nM
Structure (SMILES): CC(C)c1cccc(C(C)C)c1NC(=O)CN1CCN(CCSc2nc3ccccc3o2)CC1
